From ChEMBL document CHEMBL3243970, “Synthesis and biological activity of some derivatives of thiochroman-4-one and tetrahydrothiapyran-4-one” (1977)
The source made the active and inactive calls. No cut-off for these calls is given here.

Legend:
[1] = test system: Bacillus subtilis; test: Antimicrobial activity against Bacillus subtilis assessed as growth inhibition at 91 ug/ml after 24 hrs by spectrophotometry; type: functional; settings: read-out: GI
In short: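 Primary screen of Bacillus subtilis growth in the presence of test compound at 91 µg/mL.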

[2] = test system: Pseudomonas fluorescens; test: Antimicrobial activity against Pseudomonas fluorescens assessed as growth inhibition at 91 ug/ml after 24 hrs by spectrophotometry; type: functional; settings: read-out: GI
[3] = test system: Bacillus subtilis; test: Antimicrobial activity against Bacillus subtilis assessed as growth inhibition after 24 hrs by spectrophotometry; type: functional, organism-based
[4] = test system: Pseudomonas fluorescens; test: Antimicrobial activity against Pseudomonas fluorescens assessed as growth inhibition after 24 hrs by spectrophotometry; type: functional, organism-based
[5] = test system: KB; test: Cytotoxicity against human KB cells assessed as growth inhibition after 24 hrs by crystal violet staining method; type: functional, cell-based
[6] = test system: Pseudomonas fluorescens; test: Antimicrobial activity against Pseudomonas fluorescens assessed as growth inhibition at 75 ug/ml after 24 hrs by spectrophotometry; type: functional; settings: read-out: GI
[7] = test system: Bacillus subtilis; test: Antimicrobial activity against Bacillus subtilis assessed as growth inhibition at 75 ug/ml after 24 hrs by spectrophotometry; type: functional; settings: read-out: GI
[8] = test system: KB; test: Cytotoxicity against human KB cells assessed as growth inhibition at 12.5 ug/ml after 24 hrs by crystal violet staining method; type: functional; settings: read-out: GI
[9] = test system: L1210 (Mus musculus); test: Potentiation of mitomycin C-induced antitumor activity against mouse L1210 cells allografted in BDF1 mouse administered ip on days 2 to 6 post challenge relative to control
[10] = test system: L1210 (Mus musculus); test: Potentiation of actinomycin D-induced antitumor activity against mouse L1210 cells allografted in BDF1 mouse administered ip on days 2 to 6 post challenge relative to control
[11] = test system: KB; test: Cytotoxicity against human KB cells assessed as growth inhibition at 50 ug/ml after 24 hrs by crystal violet staining method; type: functional; settings: read-out: GI

## O=S1(=O)Cc2c[n+]([O-])n(-c3ccccc3)c2-c2ccccc21
[1]
  inhibition of growth at 91 µg/mL: 0%
[2]
  inhibition of growth at 91 µg/mL: 0%

## c1n[nH]c2c1CSCC2
[1]
  inhibition of growth at 91 µg/mL: 0%
[2]
  inhibition of growth at 91 µg/mL: 0%

## c1ccc(-n2ncc3c2-c2ccccc2SC3)cc1
[3]
  growth inhibition (GI): inactive
[4]
  growth inhibition (GI): inactive
[5]
  growth inhibition (GI): inactive

## O=S1(=O)Cc2cn[nH]c2-c2ccccc21
[1]
  inhibition of growth at 91 µg/mL: 0%

## O=S1(=O)Cc2cnoc2-c2ccccc21
[1]
  inhibition of growth at 91 µg/mL: 0%

## O=c1[nH]n(-c2ccccc2)c2c1CSCC2
[1]
  inhibition of growth at 91 µg/mL: 0%
[2]
  inhibition of growth at 91 µg/mL: 0%

## c1ccc2c(c1)SCc1cn[nH]c1-2
[6]
  inhibition of growth at 75 µg/mL: 0%
[7]
  inhibition of growth at 75 µg/mL: 100%
[8]
  inhibition of growth at 12.5 µg/mL: 28%
[9]
  T/C: 10%
[10]
  Activity: inactive

## O=C1CCS(=O)(=O)c2ccccc21
[1]
  inhibition of growth at 91 µg/mL: 100%
[2]
  inhibition of growth at 91 µg/mL: 0%
[11]
  inhibition of growth at 50 µg/mL: 17%

## c1ccc2c(c1)SCc1cnoc1-2
[1]
  inhibition of growth at 91 µg/mL: 100%
[2]
  inhibition of growth at 91 µg/mL: 0%
[11]
  inhibition of growth at 50 µg/mL: 100%

## O=C1NN=C2CCSCC12 (centres undefined)
[1]
  inhibition of growth at 91 µg/mL: 0%
[2]
  inhibition of growth at 91 µg/mL: 0%
